Laboratory results published in ChEMBL document CHEMBL4359902, “Development of novel chromeno[4,3-c]pyrazol-4(2H)-one derivates bearing sulfonylpiperazine as antitumor inhibitors targeting PI3Kα” (Eur J Med Chem, 2019).

Columns and labels:
[1] = test system: HCT-116; assay: Induction of apoptosis in human HCT116 cells assessed as early apoptotic cells at 0.5 uM measured after 24 hrs by annexin-v-FITC/propidium iodide staining based FACScan flow cytometry analysis (reference value: 10.0 %); format: functional
[2] = test system: HCT-116; assay: Induction of apoptosis in human HCT116 cells assessed as necrotic cells at 0.5 uM measured after 24 hrs by annexin-v-FITC/propidium iodide staining based FACScan flow cytometry analysis (reference value: 1.87 %); format: functional
[3] = test system: HCT-116; assay: Induction of apoptosis in human HCT116 cells assessed as late apoptotic cells at 0.25 uM measured after 24 hrs by annexin-v-FITC/propidium iodide staining based FACScan flow cytometry analysis (reference value: 9.61 %); format: functional
[4] = target: Phosphatidylinositol 4,5-bisphosphate 3-kinase catalytic subunit alpha isoform (Homo sapiens, UniProt P42336); assay: Inhibition of PI3K-alpha in human HCT116 cells assessed as decrease in phosphorylated S6K protein expression level measured after 24 hrs by Western blot analysis; format: cell-based
Sequence of Phosphatidylinositol 4,5-bisphosphate 3-kinase catalytic subunit alpha isoform (P42336 whole entry, canonical isoform): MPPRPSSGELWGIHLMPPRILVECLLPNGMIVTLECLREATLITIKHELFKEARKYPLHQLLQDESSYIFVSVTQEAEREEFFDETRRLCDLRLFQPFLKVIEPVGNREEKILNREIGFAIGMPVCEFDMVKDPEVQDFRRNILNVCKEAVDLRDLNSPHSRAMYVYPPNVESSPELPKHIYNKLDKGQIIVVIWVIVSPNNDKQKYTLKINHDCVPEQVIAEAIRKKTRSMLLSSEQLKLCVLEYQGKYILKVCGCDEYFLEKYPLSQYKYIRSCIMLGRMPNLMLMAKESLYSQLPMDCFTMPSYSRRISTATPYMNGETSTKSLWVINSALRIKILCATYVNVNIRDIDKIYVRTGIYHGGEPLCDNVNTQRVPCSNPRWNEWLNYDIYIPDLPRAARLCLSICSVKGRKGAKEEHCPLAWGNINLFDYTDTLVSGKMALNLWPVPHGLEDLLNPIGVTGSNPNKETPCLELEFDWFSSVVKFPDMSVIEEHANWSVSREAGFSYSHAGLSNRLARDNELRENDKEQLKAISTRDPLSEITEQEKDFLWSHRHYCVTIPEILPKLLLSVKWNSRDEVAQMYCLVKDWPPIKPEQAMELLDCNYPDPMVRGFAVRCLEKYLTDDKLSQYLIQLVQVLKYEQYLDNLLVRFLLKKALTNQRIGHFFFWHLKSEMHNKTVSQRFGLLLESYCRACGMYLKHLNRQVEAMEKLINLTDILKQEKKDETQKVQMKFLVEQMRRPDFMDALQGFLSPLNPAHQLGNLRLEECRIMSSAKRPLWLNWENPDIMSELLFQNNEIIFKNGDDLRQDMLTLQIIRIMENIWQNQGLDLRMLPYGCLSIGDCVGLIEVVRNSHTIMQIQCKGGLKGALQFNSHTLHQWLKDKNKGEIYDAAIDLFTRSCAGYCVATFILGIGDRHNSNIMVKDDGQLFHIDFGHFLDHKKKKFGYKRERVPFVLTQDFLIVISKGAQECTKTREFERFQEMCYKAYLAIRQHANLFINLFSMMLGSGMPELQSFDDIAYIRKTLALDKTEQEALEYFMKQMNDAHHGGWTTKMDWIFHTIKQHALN
Procedure, shortened: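 HCT-116 cells exposed for 24 h at 0.25, 0.5 and 1 μM, lysed in RIPA buffer, and analysed by SDS-PAGE/PVDF Western blot for p-Akt (Ser473) and p-S6K. β-actin internal control; densitometry mean ± SEM, n = 3.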

[5] = Cytotoxicity against human 293T cells; format: cell-based; conditions: HEK-293T cells
[6] = target: T1, Phosphatidylinositol 4,5-bisphosphate 3-kinase catalytic subunit delta isoform (Homo sapiens, UniProt O00329); assay: Inhibition of PI3Kdelta (unknown origin) using diC8-PI(4,5)P2 as substrate incubated for 3 hrs in presence of ATP by fluorescence polarization assay
T1 sequence (O00329 whole entry): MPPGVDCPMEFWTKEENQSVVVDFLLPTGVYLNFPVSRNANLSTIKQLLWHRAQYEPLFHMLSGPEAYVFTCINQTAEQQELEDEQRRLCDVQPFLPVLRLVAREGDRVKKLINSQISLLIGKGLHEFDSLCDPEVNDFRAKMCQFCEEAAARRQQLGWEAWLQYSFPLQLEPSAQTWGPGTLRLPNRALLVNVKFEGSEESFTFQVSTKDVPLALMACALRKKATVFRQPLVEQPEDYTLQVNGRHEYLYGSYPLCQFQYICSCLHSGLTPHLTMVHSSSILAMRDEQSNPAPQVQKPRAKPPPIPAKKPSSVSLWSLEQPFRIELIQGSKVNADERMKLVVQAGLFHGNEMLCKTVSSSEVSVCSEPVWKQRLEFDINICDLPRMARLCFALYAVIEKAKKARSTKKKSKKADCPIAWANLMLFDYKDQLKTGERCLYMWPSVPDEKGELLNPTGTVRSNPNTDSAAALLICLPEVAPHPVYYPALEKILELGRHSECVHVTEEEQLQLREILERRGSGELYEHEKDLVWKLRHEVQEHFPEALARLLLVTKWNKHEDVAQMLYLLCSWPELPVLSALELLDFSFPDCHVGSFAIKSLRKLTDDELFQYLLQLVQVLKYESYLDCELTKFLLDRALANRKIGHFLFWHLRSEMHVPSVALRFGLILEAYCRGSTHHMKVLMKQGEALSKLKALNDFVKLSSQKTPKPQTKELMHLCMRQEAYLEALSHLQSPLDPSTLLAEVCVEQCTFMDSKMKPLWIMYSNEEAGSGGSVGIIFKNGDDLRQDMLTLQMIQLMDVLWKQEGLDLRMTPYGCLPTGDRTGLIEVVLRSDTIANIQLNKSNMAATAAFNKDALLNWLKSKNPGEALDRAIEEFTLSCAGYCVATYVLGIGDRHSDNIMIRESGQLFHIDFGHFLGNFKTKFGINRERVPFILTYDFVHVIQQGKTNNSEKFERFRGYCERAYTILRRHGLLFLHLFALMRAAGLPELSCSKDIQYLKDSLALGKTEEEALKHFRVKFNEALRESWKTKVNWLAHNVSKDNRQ
Procedure, shortened: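 Fluorescence polarization competition assay, 10 μL reactions at pH 7: 2.5 mM MgCl₂, 5 mM HEPES, ATP, 10 mM DTT, 50 ng PI3K isoform, diC8-PI(4,5)P2 substrate. After 3 h at room temperature, reactions were chelator-quenched. Phosphoinositide binding protein and fluorophore-labelled tracer were added, then 1 h dark equilibration and polarization read.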

[7] = test system: HCT-116; assay: Induction of apoptosis in human HCT116 cells assessed as late apoptotic cells at 1 uM measured after 24 hrs by annexin-v-FITC/propidium iodide staining based FACScan flow cytometry analysis (reference value: 9.61 %); format: functional
[8] = target: Serine/threonine-protein kinase mTOR (Homo sapiens, UniProt P42345); assay: Inhibition of mTOR (unknown origin)
[9] = test system: HCT-116; assay: Antiproliferative activity against human HCT116 cells assessed as reduction in cell viability after 48 hrs by MTT assay; format: functional, cell-based; conditions: HCT-116, 48 h
[10] = test system: HCT-116; assay: Induction of apoptosis in human HCT116 cells assessed as decrease in Bcl-2 protein level measured after 24 hrs by Western blot analysis; format: functional, cell-based
Procedure, shortened: (§1)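 HCT-116 cells treated at 0.25, 0.5 and 1 μM for 24 h, lysed in RIPA buffer with PMSF. Proteins separated by SDS-PAGE (8% or 10%), transferred to PVDF and probed with primary antibodies and HRP secondaries. β-actin served as internal control; bands quantified as bar graphs.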

[11] = test system: HCT-116; assay: Cell cycle arrest in human HCT116 cells assessed as accumulation at G2 phase at 1 uM measured after 24 hrs by propidium iodide staining based flow cytometry analysis (reference value: 7.86 %); format: functional
[12] = test system: HCT-116; assay: Cell cycle arrest in human HCT116 cells assessed as accumulation at G1 phase at 0.5 uM measured after 24 hrs by propidium iodide staining based flow cytometry analysis (reference value: 42.01 %); format: functional
[13] = test system: HCT-116; assay: Induction of apoptosis in human HCT116 cells assessed as increase in cleaved caspase-9 protein level measured after 24 hrs by Western blot analysis; format: functional, cell-based; procedure, shortened: as §1
[14] = test system: HCT-116; assay: Induction of apoptosis in human HCT116 cells assessed as early apoptotic cells at 0.25 uM measured after 24 hrs by annexin-v-FITC/propidium iodide staining based FACScan flow cytometry analysis (reference value: 10.0 %); format: functional
[15] = test system: HL-60; assay: Antiproliferative activity against human HL60 cells assessed as reduction in cell viability after 48 hrs by MTT assay; format: functional, cell-based; conditions: HL-60, 48 h
[16] = test system: Huh-7; assay: Antiproliferative activity against human HuH7 cells assessed as reduction in cell viability after 48 hrs by MTT assay; format: functional, cell-based; conditions: Huh-7, 48 h
[17] = test system: HCT-116; assay: Antitumour activity against human HCT116 cells xenografted in nude mouse assessed as tumour growth inhibition at 10 mg/kg, ig administered every 3 days for 3 weeks and measured after 3 weeks relative to control; format: functional; conditions: HCT-116, po, read-out: TGI
Procedure, shortened: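 HCT-116 cells (5 × 10^6 per animal) injected into right flank of nude mice; at ~100 mm³ tumours, randomized into groups of 6. Dosed 10 mg/kg in 5% CMC-Na intragastrically every three days for three weeks; vehicle control 5% CMC-Na. Body weight and tumour size recorded every three days, volume = 0.5 × length × width²; tumours excised and weighed at end. Mean ± SD.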

[18] = test system: HCT-116; assay: Induction of apoptosis in human HCT116 cells assessed as necrotic cells at 1 uM measured after 24 hrs by annexin-v-FITC/propidium iodide staining based FACScan flow cytometry analysis (reference value: 1.87 %); format: functional

## O=c1oc2ccccc2c2nn(CN3CCN(S(=O)(=O)c4ccc(Cl)c([N+](=O)[O-])c4)CC3)cc12
[1]
  Activity: 17.1%
[2]
  Activity: 6.04%
[3]
  Activity: 21%
[4]
  inhibition: Dose-dependent effect
[5]
  CC50: 386000 nM
[6]
  IC50: 120 nM
[7]
  Activity: 36.9%
[8]
  IC50: 9380 nM
[9]
  IC50: 30 nM
[10]
  Activity: Dose-dependent effect
[11]
  Activity: 8.09%
[12]
  Activity: 50.95%
[13]
  Activity: Dose-dependent effect
[14]
  Activity: 16.1%
[15]
  IC50: 60 nM
[16]
  IC50: 90 nM
[17]
  inhibition in vivo at 10 mg/kg: 66.4%
[18]
  Activity: 1.04%
